ChEMBL document CHEMBL6071131, “New substituted benzoxazine derivatives as potent inducers of membrane permeability and cell death” (Bioorg Med Chem, 2024)
Activity calls are given as the source filed them. No cut-off for these calls is given here.

Legend:
[1] = system: MCF7; test: Antiproliferative activity against human MCF7 cells incubated for 72 hrs by SRB assay; type: functional, cell-based; conditions: MCF7, 72 h
Outline: (§1)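 Sulforhodamine B colorimetric read-out after 72 h drug exposure. Cells kept in DMEM with 10 % FBS and 1 % penicillin/streptomycin at 37 °C under 5 % CO₂, mycoplasma-checked, passaged under 6 months. Compounds given from DMSO stocks diluted in medium, final DMSO ≤ 0.1 % v/v, with DMSO-only parallel cultures as controls. IC50 reported as mean ± SD of three independent determinations, each run in duplicate.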

[2] = system: HCT-116; test: Antiproliferative activity against human HCT-116 cells incubated for 72 hrs by SRB assay; type: functional, cell-based; conditions: HCT-116, 72 h; outline: as §1
[3] = target: Epidermal growth factor receptor (Homo sapiens) (UniProt P00533); test: Inhibition of human EGFR assessed as residual activity at 5 uM relative to control
Epidermal growth factor receptor (Homo sapiens), sequence (P00533 whole entry): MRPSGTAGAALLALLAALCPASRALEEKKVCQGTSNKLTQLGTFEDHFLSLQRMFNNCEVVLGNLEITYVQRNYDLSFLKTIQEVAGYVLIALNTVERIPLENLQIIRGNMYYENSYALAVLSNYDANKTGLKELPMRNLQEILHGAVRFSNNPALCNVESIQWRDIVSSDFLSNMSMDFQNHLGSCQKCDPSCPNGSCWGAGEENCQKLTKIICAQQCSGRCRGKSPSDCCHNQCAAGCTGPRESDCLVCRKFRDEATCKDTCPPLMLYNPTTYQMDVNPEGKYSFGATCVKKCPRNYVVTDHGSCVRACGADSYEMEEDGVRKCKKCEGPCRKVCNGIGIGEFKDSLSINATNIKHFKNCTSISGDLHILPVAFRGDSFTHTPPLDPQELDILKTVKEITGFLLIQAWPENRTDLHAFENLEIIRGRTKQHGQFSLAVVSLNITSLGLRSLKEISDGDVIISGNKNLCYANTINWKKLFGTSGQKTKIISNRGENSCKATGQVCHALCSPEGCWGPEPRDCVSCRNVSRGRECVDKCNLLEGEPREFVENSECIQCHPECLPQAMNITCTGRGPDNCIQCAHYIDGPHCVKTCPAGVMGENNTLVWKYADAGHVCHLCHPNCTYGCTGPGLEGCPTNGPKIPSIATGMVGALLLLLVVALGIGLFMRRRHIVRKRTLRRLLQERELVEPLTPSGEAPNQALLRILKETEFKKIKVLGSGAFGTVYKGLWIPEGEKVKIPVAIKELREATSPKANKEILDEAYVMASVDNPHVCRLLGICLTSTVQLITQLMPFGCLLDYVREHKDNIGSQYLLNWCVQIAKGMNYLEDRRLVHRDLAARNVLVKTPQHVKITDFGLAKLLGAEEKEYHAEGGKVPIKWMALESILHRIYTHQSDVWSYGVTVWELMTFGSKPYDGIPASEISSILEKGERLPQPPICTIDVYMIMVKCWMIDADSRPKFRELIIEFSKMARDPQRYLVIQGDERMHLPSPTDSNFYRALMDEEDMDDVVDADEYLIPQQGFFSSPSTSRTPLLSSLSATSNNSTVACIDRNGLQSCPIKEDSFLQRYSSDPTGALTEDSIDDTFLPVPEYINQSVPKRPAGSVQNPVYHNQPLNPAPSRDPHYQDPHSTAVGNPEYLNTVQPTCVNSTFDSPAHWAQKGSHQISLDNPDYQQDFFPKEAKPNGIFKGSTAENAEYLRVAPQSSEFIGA
Outline: (§2)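 Residual kinase activity determined with each compound at 5×10⁻⁶ and 5×10⁻⁵ M, in singlicate per kinase assay, expressed relative to uninhibited control.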

[4] = target: Mitogen-activated protein kinase 14 (Homo sapiens) (UniProt Q16539); test: Inhibition of human P38-alpha assessed as residual activity at 5 uM relative to control; outline: as §2
Mitogen-activated protein kinase 14 (Homo sapiens), sequence (Q16539 whole entry): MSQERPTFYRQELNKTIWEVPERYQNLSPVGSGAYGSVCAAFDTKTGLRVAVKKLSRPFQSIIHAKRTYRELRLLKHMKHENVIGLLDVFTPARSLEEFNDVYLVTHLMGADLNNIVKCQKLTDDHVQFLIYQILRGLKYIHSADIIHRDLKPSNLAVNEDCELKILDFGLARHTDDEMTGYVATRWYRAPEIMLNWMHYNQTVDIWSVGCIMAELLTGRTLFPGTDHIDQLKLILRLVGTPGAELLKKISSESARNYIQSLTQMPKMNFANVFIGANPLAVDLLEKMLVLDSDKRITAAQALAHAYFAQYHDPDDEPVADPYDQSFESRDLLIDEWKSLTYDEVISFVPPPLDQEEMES

[5] = target: Mitogen-activated protein kinase 14 (Homo sapiens) (UniProt Q16539); test: Inhibition of human P38-alpha assessed as residual activity at 50 uM relative to control; outline: as §2
[6] = target: T1, LKB1-STRAD-MO25 complex (Homo sapiens) (UniProt Q15831+Q7RTN6+Q9Y376); test: Inhibition of human LKB1/MO25/STRADalpha assessed as residual activity at 50 uM relative to control; type: protein-complex assay; outline: as §2
[7] = target: 5'-AMP-activated protein kinase catalytic subunit alpha-1 (Homo sapiens) (UniProt Q13131); test: Inhibition of human AMPK alpha-1 assessed as residual activity at 5 uM relative to control; outline: as §2
5'-AMP-activated protein kinase catalytic subunit alpha-1 (Homo sapiens), sequence (Q13131 whole entry, looked up): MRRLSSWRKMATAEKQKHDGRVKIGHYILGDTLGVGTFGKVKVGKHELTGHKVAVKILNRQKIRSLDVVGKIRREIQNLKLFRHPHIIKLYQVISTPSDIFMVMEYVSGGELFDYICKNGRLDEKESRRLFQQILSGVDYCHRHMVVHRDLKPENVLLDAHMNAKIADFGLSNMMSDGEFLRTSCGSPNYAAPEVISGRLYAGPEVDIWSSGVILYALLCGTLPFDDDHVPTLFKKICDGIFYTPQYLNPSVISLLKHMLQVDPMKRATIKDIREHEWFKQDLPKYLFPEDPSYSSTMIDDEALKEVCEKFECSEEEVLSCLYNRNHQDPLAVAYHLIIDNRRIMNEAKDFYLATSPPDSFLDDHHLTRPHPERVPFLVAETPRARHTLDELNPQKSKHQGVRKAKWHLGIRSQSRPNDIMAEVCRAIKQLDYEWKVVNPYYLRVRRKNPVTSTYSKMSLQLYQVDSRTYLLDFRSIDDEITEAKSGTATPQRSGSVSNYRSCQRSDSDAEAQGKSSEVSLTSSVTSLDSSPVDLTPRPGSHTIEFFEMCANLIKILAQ

[8] = target: Receptor tyrosine-protein kinase erbB-2 (Homo sapiens) (UniProt P04626); test: Inhibition of human HER2 assessed as residual activity at 50 uM relative to control; outline: as §2
Receptor tyrosine-protein kinase erbB-2 (Homo sapiens), sequence (P04626 whole entry): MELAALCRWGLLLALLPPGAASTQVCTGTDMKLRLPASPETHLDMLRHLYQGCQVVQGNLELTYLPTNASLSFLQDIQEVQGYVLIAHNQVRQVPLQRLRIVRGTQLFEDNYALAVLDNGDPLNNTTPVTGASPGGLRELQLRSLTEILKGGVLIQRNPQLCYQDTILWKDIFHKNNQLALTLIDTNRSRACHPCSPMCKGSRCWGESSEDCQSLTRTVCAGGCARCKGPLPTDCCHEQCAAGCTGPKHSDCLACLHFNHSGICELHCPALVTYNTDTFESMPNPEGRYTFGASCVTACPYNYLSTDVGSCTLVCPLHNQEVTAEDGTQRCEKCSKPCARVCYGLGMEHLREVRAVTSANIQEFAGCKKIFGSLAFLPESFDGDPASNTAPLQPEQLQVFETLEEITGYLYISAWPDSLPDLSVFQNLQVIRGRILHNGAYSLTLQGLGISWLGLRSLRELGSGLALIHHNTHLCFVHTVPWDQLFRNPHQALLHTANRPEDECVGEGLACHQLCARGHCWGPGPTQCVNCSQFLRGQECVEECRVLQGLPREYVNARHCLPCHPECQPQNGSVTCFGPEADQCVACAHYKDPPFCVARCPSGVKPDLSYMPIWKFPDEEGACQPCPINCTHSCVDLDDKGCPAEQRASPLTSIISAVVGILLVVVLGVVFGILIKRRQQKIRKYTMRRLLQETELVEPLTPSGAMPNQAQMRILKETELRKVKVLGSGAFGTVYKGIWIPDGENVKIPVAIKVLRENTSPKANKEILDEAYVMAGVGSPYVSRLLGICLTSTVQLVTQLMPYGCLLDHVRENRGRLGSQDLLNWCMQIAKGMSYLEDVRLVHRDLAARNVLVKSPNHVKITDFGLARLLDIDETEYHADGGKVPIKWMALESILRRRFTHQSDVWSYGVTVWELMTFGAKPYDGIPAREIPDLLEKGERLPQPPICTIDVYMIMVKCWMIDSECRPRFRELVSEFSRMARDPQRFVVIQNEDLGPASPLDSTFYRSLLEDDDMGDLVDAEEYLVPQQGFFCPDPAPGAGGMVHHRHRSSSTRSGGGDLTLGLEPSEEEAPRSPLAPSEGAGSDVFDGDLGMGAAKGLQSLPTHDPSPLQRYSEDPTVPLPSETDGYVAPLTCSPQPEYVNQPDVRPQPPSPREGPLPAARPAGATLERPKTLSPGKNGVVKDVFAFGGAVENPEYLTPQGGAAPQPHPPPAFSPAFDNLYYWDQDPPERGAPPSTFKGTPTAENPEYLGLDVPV

[9] = species on record: Homo sapiens; test: Inhibition of human AKT assessed as residual activity at 50 uM relative to control; outline: as §2
[10] = target: Mitogen-activated protein kinase 1 (Homo sapiens) (UniProt P28482); test: Inhibition of human ERK2 assessed as residual activity at 5 uM relative to control; outline: as §2
Mitogen-activated protein kinase 1 (Homo sapiens), sequence (P28482 whole entry): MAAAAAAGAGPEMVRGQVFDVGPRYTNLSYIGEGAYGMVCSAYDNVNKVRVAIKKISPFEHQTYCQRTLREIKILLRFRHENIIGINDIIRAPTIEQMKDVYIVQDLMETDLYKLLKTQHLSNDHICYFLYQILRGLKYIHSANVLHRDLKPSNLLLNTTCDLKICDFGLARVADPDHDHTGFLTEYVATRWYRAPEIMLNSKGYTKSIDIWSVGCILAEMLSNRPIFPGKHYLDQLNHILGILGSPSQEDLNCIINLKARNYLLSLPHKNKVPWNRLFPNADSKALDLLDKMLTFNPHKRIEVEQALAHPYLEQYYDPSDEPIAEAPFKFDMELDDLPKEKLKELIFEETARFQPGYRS

[11] = target: 5'-AMP-activated protein kinase catalytic subunit alpha-1 (Homo sapiens) (UniProt Q13131); test: Inhibition of human AMPK alpha-1 assessed as residual activity at 50 uM relative to control; outline: as §2
[12] = target: Epidermal growth factor receptor (Homo sapiens) (UniProt P00533); test: Inhibition of human EGFR assessed as residual activity at 50 uM relative to control; outline: as §2
[13] = target: Mitogen-activated protein kinase 8 (Homo sapiens) (UniProt P45983); test: Inhibition of human JNK1 assessed as residual activity at 5 uM relative to control; outline: as §2
Mitogen-activated protein kinase 8 (Homo sapiens), sequence (P45983 whole entry): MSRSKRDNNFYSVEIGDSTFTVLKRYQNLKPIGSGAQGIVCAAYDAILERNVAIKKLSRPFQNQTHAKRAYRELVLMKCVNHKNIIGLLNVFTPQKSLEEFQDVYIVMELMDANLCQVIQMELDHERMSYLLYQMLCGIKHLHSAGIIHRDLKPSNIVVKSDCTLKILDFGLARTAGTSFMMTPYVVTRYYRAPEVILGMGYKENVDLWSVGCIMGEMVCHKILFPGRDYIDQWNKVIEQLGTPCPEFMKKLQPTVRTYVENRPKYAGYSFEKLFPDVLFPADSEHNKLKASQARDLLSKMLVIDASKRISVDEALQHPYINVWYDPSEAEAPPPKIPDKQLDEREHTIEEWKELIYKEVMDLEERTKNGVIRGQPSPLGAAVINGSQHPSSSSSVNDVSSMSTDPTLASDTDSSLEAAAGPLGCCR

[14] = target: Mitogen-activated protein kinase 1 (Homo sapiens) (UniProt P28482); test: Inhibition of human ERK2 assessed as residual activity at 50 uM relative to control; outline: as §2
[15] = target: T1, LKB1-STRAD-MO25 complex (Homo sapiens); test: Inhibition of human LKB1/MO25/STRADalpha assessed as residual activity at 5 uM relative to control; type: protein-complex assay; outline: as §2
[16] = species on record: Homo sapiens; test: Inhibition of human AKT assessed as residual activity at 5 uM relative to control; outline: as §2
[17] = target: Mitogen-activated protein kinase 8 (Homo sapiens) (UniProt P45983); test: Inhibition of human JNK1 assessed as residual activity at 50 uM relative to control; outline: as §2
[18] = target: Receptor tyrosine-protein kinase erbB-2 (Homo sapiens) (UniProt P04626); test: Inhibition of human HER2 assessed as residual activity at 5 uM relative to control; outline: as §2
[19] = system: MCF7; test: Induction of apoptosis in human MCF7 cells assessed as necrotic cells at 50 uM incubated for 12 hrs by Annexin V-FITC/PI staining based flow cytometry (reference value: 0.56 +/- 0.04 %); type: functional
[20] = system: HCT-116; test: Induction of apoptosis in human HCT-116 cells assessed as late apoptotic cells at 50 uM incubated for 12 hrs by Annexin V-FITC/PI staining based flow cytometry (reference value: 2.8 +/- 0.38 %); type: functional
[21] = system: HCT-116; test: Induction of morphological changes in human HCT-116 cells assessed as multiple cellular remnants formation incubated for 24 hrs by SEM analysis; type: functional, cell-based
[22] = system: HCT-116; test: Induction of cell cycle arrest in human HCT-116 cells assessed as accumulation of cells at S phase at 50 uM incubated for 12 hrs by PI staining based flow cytometry (reference value: 18.7 +/- 0.5 %); type: functional
[23] = system: MCF7; test: Induction of apoptosis in human MCF7 cells assessed as early apoptotic cells at 50 uM incubated for 12 hrs by Annexin V-FITC/PI staining based flow cytometry (reference value: 0.33 +/- 0.12 %); type: functional
[24] = system: MCF7; test: Induction of morphological changes in human MCF7 cells assessed as formation of round vesicular bodies incubated for 24 hrs by SEM analysis; type: functional, cell-based
[25] = system: HCT-116; test: Induction of apoptosis in human HCT-116 cells assessed as necrotic cells at 50 uM incubated for 12 hrs by Annexin V-FITC/PI staining based flow cytometry (reference value: 3.5 +/- 0.66 %); type: functional
[26] = system: HCT-116; test: Induction of cell cycle arrest in human HCT-116 cells assessed as accumulation of cells at G2/M phase at 50 uM incubated for 12 hrs by PI staining based flow cytometry (reference value: 8.3 +/- 0.74 %); type: functional
[27] = system: HCT-116; test: Induction of morphological changes in human HCT-116 cells assessed as formation of vesicular bodies incubated for 24 hrs by SEM analysis; type: functional, cell-based
[28] = system: MCF7; test: Induction of morphological changes in human MCF7 cells assessed as formation of membrane blebbing incubated for 24 hrs by SEM analysis; type: functional, cell-based
[29] = system: HCT-116; test: Induction of morphological changes in human HCT-116 cells assessed as formation of membrane blebbing incubated for 24 hrs by SEM analysis; type: functional, cell-based
[30] = system: HCT-116; test: Induction of morphological changes in human HCT-116 cells assessed as flattening of cellular structure incubated for 24 hrs by SEM analysis; type: functional, cell-based
[31] = system: HCT-116; test: Induction of morphological changes in human HCT-116 cells assessed as pore formation in cell membrane incubated for 24 hrs by SEM analysis; type: functional, cell-based
[32] = system: MCF7; test: Cytotoxicity against human MCF7 cells at 50 uM incubated for 12 hrs by PI staining based flow cytometry relative to control; type: functional
[33] = system: MCF7; test: Induction of apoptosis in human MCF7 cells assessed as late apoptotic cells at 50 uM incubated for 12 hrs by Annexin V-FITC/PI staining based flow cytometry (reference value: 0.26 +/- 0.09 %); type: functional
[34] = system: MCF7; test: Induction of morphological changes in human MCF7 cells assessed as formation of large pores in cell membrane incubated for 12 hrs by SEM analysis
[35] = system: HCT-116; test: Antiproliferative activity against human HCT-116 cells incubated for 5 days by PrestoBlue assay; type: functional, cell-based; conditions: HCT-116, 120 h
[36] = system: MCF7; test: Antiproliferative activity against human MCF7 cells incubated for 5 days by PrestoBlue assay; type: functional, cell-based; conditions: MCF7, 120 h

Row | SMILES | IC50 [1] [µM] | IC50 [2] [µM] | Activity [3] [%] | Activity [4] [%] | Activity [5] [%] | Activity [6] [%] | Activity [7] [%] | Activity [8] [%] | Activity [9] [%] | Activity [10] [%] | Activity [11] [%] | Activity [12] [%] | Activity [13] [%] | Activity [14] [%] | Activity [15] [%] | Activity [16] [%] | Activity [17] [%] | Activity [18] [%] | other results
1 | Cc1ccc(S(=O)(=O)N2CC(CCn3cnc4c(Br)ncnc43)Oc3ccc(Br)cc32)cc1 (configuration not stated) | 7.31 | 16.4 | – | – | – | – | – | – | – | – | – | – | – | – | – | – | – | – | –
2 | Cc1ccc(S(=O)(=O)N2CC(CCn3cnc4c(Br)ncnc43)Oc3cc(Cl)ccc32)cc1 (configuration not stated) | 6.77 | 12.8 | 108 | 91 | 112 | 129 | 90 | 65 | 99 | 90 | 73 | 64 | 89 | 68 | 94 | 94 | 47 | 84 | –
3 | Cc1ccc(S(=O)(=O)N2CC(CCn3cnc4c(Cl)nc(Cl)nc43)Oc3cc(Cl)ccc32)cc1 (configuration not stated) | 3.26 | 7.63 | 74 | 72 | 77 | 100 | 87 | 67 | 139 | 93 | 89 | 57 | 78 | 94 | 84 | 103 | 67 | 76 | Activity [19]: 0.83%; Activity [20]: 49.5%; Activity [21]: Active; Activity [22]: 49.2%; Activity [23]: 7.9%; Activity [24]: Active; Activity [25]: 28.4%; Activity [26]: 6.67%; Activity [27]: Active; Activity [28]: Active; Activity [29]: Active; Activity [30]: Active; Activity [31]: Active; Activity [32]: 100%; Activity [33]: 87.3%; Activity [34]: Active
4 | Cc1ccc(S(=O)(=O)N2CC(CCn3cnc4c(C(F)(F)F)ncnc43)Oc3cc(Cl)ccc32)cc1 (configuration not stated) | 23 | 13.6 | – | – | – | – | – | – | – | – | – | – | – | – | – | – | – | – | –
5 | Cc1ccc(S(=O)(=O)N2CC(CCn3cnc4c(Cl)nc(Cl)nc43)Oc3ccc(Br)cc32)cc1 (configuration not stated) | 5.52 | 7.85 | 94 | 97 | 59 | 95 | 86 | 63 | 87 | 86 | 70 | 59 | 88 | 66 | 98 | 95 | 44 | 78 | –
6 | Cc1ccc(S(=O)(=O)N2CC(CCn3cnc4c(Cl)nc(Cl)nc43)Oc3ccccc32)cc1 (configuration not stated) | – | – | – | – | – | – | – | – | – | – | – | – | – | – | – | – | – | – | IC50 [35]: 7.06 µM; IC50 [36]: 13 µM
7 | Cc1ccc(S(=O)(=O)N2CC(CCn3cnc4c(Cl)ncnc43)Oc3cc(Cl)ccc32)cc1 (configuration not stated) | 11.2 | 14.8 | – | – | – | – | – | – | – | – | – | – | – | – | – | – | – | – | –
8 | Cc1ccc(S(=O)(=O)N2CC(CCn3cnc4c(Cl)nc(Cl)nc43)Oc3ccc(C)cc32)cc1 (configuration not stated) | 2.27 | 4.44 | 96 | 112 | 82 | 89 | 93 | 50 | 104 | 88 | 75 | 62 | 96 | 73 | 88 | 88 | 56 | 90 | Activity [19]: 2.1%; Activity [20]: 26.5%; Activity [21]: Active; Activity [22]: 51.25%; Activity [23]: 9.3%; Activity [24]: Active; Activity [25]: 36.3%; Activity [26]: 5.3%; Activity [27]: Active; Activity [28]: Active; Activity [29]: Active; Activity [30]: Active; Activity [32]: 100%; Activity [33]: 77.8%; Activity [34]: Active
9 | Cc1ccc(S(=O)(=O)N2CC(CCn3cnc4c(Cl)ncnc43)Oc3ccc(C)cc32)cc1 (configuration not stated) | 12.9 | 23.8 | – | – | – | – | – | – | – | – | – | – | – | – | – | – | – | – | –
10 | Cc1ccc(S(=O)(=O)N2CC(CCn3cnc4c(C(F)(F)F)ncnc43)Oc3ccc(C)cc32)cc1 (configuration not stated) | 31.1 | 4.63 | – | – | – | – | – | – | – | – | – | – | – | – | – | – | – | – | –
11 | Cc1ccc(S(=O)(=O)N2CC(CCn3cnc4c(Br)ncnc43)Oc3ccc(C)cc32)cc1 (configuration not stated) | 4.01 | 9.4 | 97 | 93 | 70 | 131 | 90 | 55 | 106 | 81 | 86 | 67 | 84 | 74 | 95 | 89 | 52 | 99 | –
12 | Cc1ccc(S(=O)(=O)N2CC(CCn3cnc4c(C(F)(F)F)ncnc43)Oc3ccc(Br)cc32)cc1 (configuration not stated) | 20.6 | 23.6 | – | – | – | – | – | – | – | – | – | – | – | – | – | – | – | – | –
13 | Cc1ccc(S(=O)(=O)N2CC(CCn3cnc4c(Cl)ncnc43)Oc3ccc(Br)cc32)cc1 (configuration not stated) | 14.5 | 15.7 | – | – | – | – | – | – | – | – | – | – | – | – | – | – | – | – | –
